# According to publication PMC4019989 (Clinical cancer research : an official journal of the …, 2009):
# Where two headings read alike, the source gives them in different places.
# Experiments:
# [1] = test system: patients with relapsed or refractory hematologic malignancies; test: Phase 1 dose escalation: adverse events, DLT, MTD; assay type: in vivo
# [2] = test system: chymotrypsin-like activity of the proteasome; conditions: monkeys; i.v. for 5 consecutive days; multiple tissues; well tolerated; cited from earlier work
# [3] = test system: chymotrypsin-like activity of the proteasome; conditions: rats; i.v. for 5 consecutive days; multiple tissues; well tolerated; cited from earlier work
# [4] = test system: 20S chymotrypsin-like proteasome activity; assay type: in vivo, human
# Procedure, shortened: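 Chymotrypsin-like proteasome activity in patient whole blood and PBMCs, read with a fluorogenic substrate. Samples: cycle 1 day 1 predose, 1 and 24 h postdose; predose and 1 h postdose on cycle 1 day 5 and day 1 of cycles 2 and 3. Dosing was i.v. push days 1–5 with 9-d rest. Percent activity is each sample's specific activity relative to cycle 1 day 1 predose. Mean ± SEM.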
structure (smiles),measurement,setting,value
CC(C)C[C@H](NC(=O)[C@H](CCc1ccccc1)NC(=O)CN1CCOCC1)C(=O)N[C@@H](Cc1ccccc1)C(=O)N[C@@H](CC(C)C)C(=O)[C@@]1(C)CO1 [carfilzomib],"Adverse event Dyspnea, Grade 2","[1]; human, in vivo",0 (0) n (%)
same,"Adverse event Dyspnea, Grade 3","[1]; human, in vivo",1 (3) n (%)
same,"Adverse event Dyspnea, Grade 4","[1]; human, in vivo",1 (3) n (%)
same,"Adverse event Exertional dyspnea, All Grades","[1]; human, in vivo",6 (21) n (%)
same,"Adverse event Exertional dyspnea, Grade 1","[1]; human, in vivo",6 (21) n (%)
same,"Adverse event Exertional dyspnea, Grade 2","[1]; human, in vivo",0 (0) n (%)
same,"Adverse event Exertional dyspnea, Grade 3","[1]; human, in vivo",0 (0) n (%)
same,"Adverse event Exertional dyspnea, Grade 4","[1]; human, in vivo",0 (0) n (%)
same,"Adverse event Fatigue, All Grades","[1]; human, in vivo",14 (48) n (%)
same,"Adverse event Fatigue, Grade 1","[1]; human, in vivo",10 (35) n (%)
same,"Adverse event Fatigue, Grade 2","[1]; human, in vivo",3 (10) n (%)
same,"Adverse event Fatigue, Grade 3","[1]; human, in vivo",1 (3) n (%)
same,"Adverse event Fatigue, Grade 4","[1]; human, in vivo",0 (0) n (%)
same,"Adverse event Headache, All Grades","[1]; human, in vivo",7 (24) n (%)
same,"Adverse event Headache, Grade 1","[1]; human, in vivo",7 (24) n (%)
same,"Adverse event Headache, Grade 2","[1]; human, in vivo",0 (0) n (%)
same,"Adverse event Headache, Grade 3","[1]; human, in vivo",0 (0) n (%)
same,"Adverse event Headache, Grade 4","[1]; human, in vivo",0 (0) n (%)
same,"Adverse event Hypoesthesia, All Grades","[1]; human, in vivo",8 (28) n (%)
same,"Adverse event Hypoesthesia, Grade 1","[1]; human, in vivo",5 (17) n (%)
same,"Adverse event Hypoesthesia, Grade 2","[1]; human, in vivo",3 (10) n (%)
same,"Adverse event Hypoesthesia, Grade 3","[1]; human, in vivo",0 (0) n (%)
same,"Adverse event Hypoesthesia, Grade 4","[1]; human, in vivo",0 (0) n (%)
same,"Adverse event Nausea, All Grades","[1]; human, in vivo",14 (48) n (%)
same,"Adverse event Nausea, Grade 1","[1]; human, in vivo",11 (38) n (%)
same,"Adverse event Nausea, Grade 2","[1]; human, in vivo",3 (10) n (%)
same,"Adverse event Nausea, Grade 3","[1]; human, in vivo",0 (0) n (%)
same,"Adverse event Nausea, Grade 4","[1]; human, in vivo",0 (0) n (%)
same,"Adverse event Paresthesia, All Grades","[1]; human, in vivo",6 (21) n (%)
same,"Adverse event Paresthesia, Grade 1","[1]; human, in vivo",4 (14) n (%)
same,"Adverse event Paresthesia, Grade 2","[1]; human, in vivo",2 (7) n (%)
same,"Adverse event Paresthesia, Grade 3","[1]; human, in vivo",0 (0) n (%)
same,"Adverse event Paresthesia, Grade 4","[1]; human, in vivo",0 (0) n (%)
same,"Adverse event Peripheral edema, All Grades","[1]; human, in vivo",7 (24) n (%)
same,"Adverse event Peripheral edema, Grade 1","[1]; human, in vivo",7 (24) n (%)
same,"Adverse event Peripheral edema, Grade 2","[1]; human, in vivo",0 (0) n (%)
same,"Adverse event Peripheral edema, Grade 3","[1]; human, in vivo",0 (0) n (%)
same,"Adverse event Peripheral edema, Grade 4","[1]; human, in vivo",0 (0) n (%)
same,"Adverse event Pyrexia, All Grades","[1]; human, in vivo",8 (28) n (%)
same,"Grade 3 and 4 adverse events: ALT increased, Grade 3","[1]; human, in vivo",1 (3) n (%)
same,"Grade 3 and 4 adverse events: ALT increased, Grade 4","[1]; human, in vivo",0 (0) n (%)
same,"Grade 3 and 4 adverse events: Acute bronchitis, Grade 3","[1]; human, in vivo",1 (3) n (%)
same,"Grade 3 and 4 adverse events: Acute bronchitis, Grade 4","[1]; human, in vivo",0 (0) n (%)
same,"Grade 3 and 4 adverse events: Acute bronchitis, Grades 3-4","[1]; human, in vivo",1 (3) n (%)
same,"Grade 3 and 4 adverse events: Alkaline phosphatase increased, Grade 3","[1]; human, in vivo",1 (3) n (%)
same,"Grade 3 and 4 adverse events: Alkaline phosphatase increased, Grade 4","[1]; human, in vivo",0 (0) n (%)
same,"Grade 3 and 4 adverse events: Alkaline phosphatase increased, Grades 3-4","[1]; human, in vivo",1 (3) n (%)
same,"Grade 3 and 4 adverse events: Anemia, Grade 3","[1]; human, in vivo",1 (3) n (%)
same,"Grade 3 and 4 adverse events: Anemia, Grade 4","[1]; human, in vivo",0 (0) n (%)
same,"Grade 3 and 4 adverse events: Dyspnea, Grade 3","[1]; human, in vivo",1 (3) n (%)
same,"Grade 3 and 4 adverse events: Dyspnea, Grade 4","[1]; human, in vivo",1 (3) n (%)
same,"Grade 3 and 4 adverse events: Fatigue, Grade 3","[1]; human, in vivo",1 (3) n (%)
same,"Grade 3 and 4 adverse events: Fatigue, Grade 4","[1]; human, in vivo",0 (0) n (%)
same,"Grade 3 and 4 adverse events: Fatigue, Grades 3-4","[1]; human, in vivo",1 (3) n (%)
same,"Grade 3 and 4 adverse events: Febrile neutropenia, Grade 3","[1]; human, in vivo",1 (3) n (%)
same,"Grade 3 and 4 adverse events: Febrile neutropenia, Grade 4","[1]; human, in vivo",0 (0) n (%)
same,"Grade 3 and 4 adverse events: Febrile neutropenia, Grades 3-4","[1]; human, in vivo",1 (3) n (%)
same,"Grade 3 and 4 adverse events: Gastrointestinal hemorrhage, Grade 3","[1]; human, in vivo",1 (3) n (%)
same,"Grade 3 and 4 adverse events: Gastrointestinal hemorrhage, Grade 4","[1]; human, in vivo",0 (0) n (%)
same,"Grade 3 and 4 adverse events: Gastrointestinal hemorrhage, Grades 3-4","[1]; human, in vivo",1 (3) n (%)
same,"Grade 3 and 4 adverse events: Hemoglobin decreased, Grade 3","[1]; human, in vivo",1 (3) n (%)
same,"Grade 3 and 4 adverse events: Hemoglobin decreased, Grade 4","[1]; human, in vivo",0 (0) n (%)
same,"Grade 3 and 4 adverse events: Hemoglobin decreased, Grades 3-4","[1]; human, in vivo",1 (3) n (%)
same,maximum tolerated dose (MTD),[1]; i.v. push on 5 consecutive days within 14-day cycles,15 mg/m^2
same,DLTs in the initial seven dose cohorts,[1]; in vivo,No DLTs were observed
same,Proteasome (chymotrypsin-like activity) inhibition,[2],> 80%
same,Proteasome (chymotrypsin-like activity) inhibition,[3],> 80%
same,Recovery of proteasome activity in PBMCs,[4]; during the 9-day rest period,generally returned to baseline
same,Recovery of proteasome activity in whole blood,[4]; during the 9-day rest period,only partially recovered
same,Proteasome inhibition after a single dose,"[4]; whole blood and PBMCs, dose levels of 15 mg/m^2 and higher, 1 hour after dosing on day 1",> 75%
same,Proteasome inhibition after the fifth consecutive day of dosing,"[4]; whole blood and PBMCs, highest dose groups, 1 h after the fifth dose",> 90%
